{
  "source": "ChEMBL document CHEMBL4138319",
  "about": "“Discovery, Synthesis, Pharmacological Profiling, and Biological Characterization of Brintonamides A-E, Novel Dual Protease and GPCR Modulators from a Marine Cyanobacterium” (J Med Chem, 2018)",
  "key": {"Caspase-14": {"target": "T1, Caspase-14 (Homo sapiens, UniProt P31944)", "T1 sequence (P31944 whole entry)": "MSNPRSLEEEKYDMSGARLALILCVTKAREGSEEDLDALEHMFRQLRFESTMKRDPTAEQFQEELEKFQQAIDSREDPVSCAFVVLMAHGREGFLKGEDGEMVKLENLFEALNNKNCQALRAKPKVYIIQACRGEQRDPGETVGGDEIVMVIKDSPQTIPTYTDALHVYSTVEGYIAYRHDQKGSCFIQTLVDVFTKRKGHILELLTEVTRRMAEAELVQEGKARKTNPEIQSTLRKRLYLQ", "test": "Inhibition of human caspase 14 using Ac-WEHD-AMC fluorogenic peptide as substrate by fluorescence assay", "how_it_was_run": "(§1)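 Activity followed as a time course of rising fluorescence from a fluorescently labelled peptide substrate. The initial linear slope (signal/min) was used.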"}, "Substance-K receptor": {"target": "T2, Substance-K receptor (Homo sapiens, UniProt P21452)", "T2 sequence (P21452 whole entry)": "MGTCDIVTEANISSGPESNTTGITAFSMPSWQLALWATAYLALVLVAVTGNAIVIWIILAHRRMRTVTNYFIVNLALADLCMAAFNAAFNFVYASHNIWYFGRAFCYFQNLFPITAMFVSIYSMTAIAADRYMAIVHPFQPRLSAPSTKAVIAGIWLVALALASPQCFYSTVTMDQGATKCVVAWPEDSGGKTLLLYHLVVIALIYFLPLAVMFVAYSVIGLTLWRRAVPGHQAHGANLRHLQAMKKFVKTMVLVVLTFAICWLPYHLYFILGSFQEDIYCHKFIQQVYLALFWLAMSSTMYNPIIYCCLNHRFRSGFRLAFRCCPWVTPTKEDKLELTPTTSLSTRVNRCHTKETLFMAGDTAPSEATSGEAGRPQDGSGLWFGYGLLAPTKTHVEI", "test": "Antagonist activity at human TACR2 expressed in CHOK1 cells assessed as substance P-induced beta-arrestin recruitment pre-incubated for 30 mins before substance P stimulation for 90 or 180 mins by chemiluminescence method", "type": "functional, cell-based", "how_it_was_run": "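PathHunter β-arrestin complementation assay, antagonist mode. Cells co-express ProLink-tagged GPCR and enzyme-acceptor-tagged β-arrestin and are pre-incubated with sample for 30 min at 37 °C or room temperature. Dose-response: 10 points, 3-fold dilutions from 20 μM, in duplicate.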"}, "Kallikrein-7 [1]": {"target": "T3, Kallikrein-7 (Homo sapiens, UniProt P49862)", "test": "Inhibition of kallikrein 7-mediated Dsg-2 shedding in human MDA-MB-468 cells at 0.01 to 10 uM incubated for 48 hrs by ELISA", "type": "cell-based"}, "Kallikrein-7 [2]": {"target": "T3, Kallikrein-7", "test": "Inhibition of recombinant human kallikrein 7 assessed as decrease in cleavage of desmoglein-2 at 10 uM after 30 mins or 2 hrs by silver staining based SDS-PAGE analysis"}, "[3]": {"target": "T4, C-C chemokine receptor type 10 (Homo sapiens) (UniProt P46092)", "T4 sequence (whole entry)": "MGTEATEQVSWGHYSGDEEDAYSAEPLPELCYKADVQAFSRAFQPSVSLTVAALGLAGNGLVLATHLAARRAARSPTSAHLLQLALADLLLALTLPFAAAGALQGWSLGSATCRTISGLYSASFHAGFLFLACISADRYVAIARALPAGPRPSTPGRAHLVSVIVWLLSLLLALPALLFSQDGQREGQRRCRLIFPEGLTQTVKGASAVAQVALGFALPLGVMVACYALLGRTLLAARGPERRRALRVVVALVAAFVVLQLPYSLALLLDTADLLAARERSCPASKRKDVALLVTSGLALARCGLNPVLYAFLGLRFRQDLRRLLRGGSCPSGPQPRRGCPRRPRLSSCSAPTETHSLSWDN", "test": "Antagonist activity at human CCR10 expressed in human U2OS cells assessed as inhibition of CCL27-induced beta-arrestin recruitment at 10 uM pre-incubated for 30 mins before CCL27 stimulation for 90 or 180 mins by chemiluminescence method", "type": "functional, cell-based", "set-up": "scale not given: the % may be the effect or the level left"}, "Chymase": {"target": "T5, Chymase (Homo sapiens, UniProt P23946)", "T5 sequence (P23946 whole entry)": "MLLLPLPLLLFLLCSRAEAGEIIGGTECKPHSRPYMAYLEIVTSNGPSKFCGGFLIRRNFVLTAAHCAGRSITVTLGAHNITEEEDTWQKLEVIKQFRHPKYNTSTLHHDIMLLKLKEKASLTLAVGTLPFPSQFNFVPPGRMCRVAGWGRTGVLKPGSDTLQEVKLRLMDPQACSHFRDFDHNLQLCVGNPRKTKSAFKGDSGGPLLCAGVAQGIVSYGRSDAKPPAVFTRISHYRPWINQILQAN", "test": "Inhibition of chymase (unknown origin) by fluorescence assay", "how_it_was_run": "as §1"}, "[4]": {"target": "T6, Oxytocin receptor (Homo sapiens) (UniProt P30559)", "T6 sequence (whole entry)": "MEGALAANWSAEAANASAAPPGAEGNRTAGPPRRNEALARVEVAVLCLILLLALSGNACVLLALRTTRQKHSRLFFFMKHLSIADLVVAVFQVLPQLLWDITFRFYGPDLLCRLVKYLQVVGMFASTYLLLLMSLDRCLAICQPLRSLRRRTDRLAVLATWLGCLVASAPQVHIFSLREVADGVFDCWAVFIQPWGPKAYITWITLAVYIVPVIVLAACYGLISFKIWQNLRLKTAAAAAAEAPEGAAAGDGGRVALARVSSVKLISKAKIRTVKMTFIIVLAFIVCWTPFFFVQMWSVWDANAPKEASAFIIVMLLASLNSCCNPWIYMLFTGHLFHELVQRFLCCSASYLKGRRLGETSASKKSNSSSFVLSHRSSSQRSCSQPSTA", "test": "Antagonist activity at human OXTR expressed in CHOK1 cells assessed as oxytocin-induced beta-arrestin recruitment at 10 uM pre-incubated for 30 mins before oxytocin stimulation for 90 or 180 mins by chemiluminescence method", "type": "functional, cell-based", "set-up": "scale not given: the % may be the effect or the level left"}, "MDA-MB-231": {"test_system": "MDA-MB-231", "test": "Toxicity in human MDA-MB-231 cells assessed as inhibition of proliferation after 48 hrs by MTT assay", "type": "cell-based", "conditions": "mda-mb-231, 48 h", "how_it_was_run": "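MDA-MB-231 cells are grown in DMEM with 10% FBS and seeded at 10,000 cells/well for 24 h. Cells are then exposed to graded compound concentrations or DMSO for 48 h. Viability is measured by MTT.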"}, "[5]": {"target": "Atypical chemokine receptor 3 (Homo sapiens, UniProt P25106)", "sequence (P25106 whole entry)": "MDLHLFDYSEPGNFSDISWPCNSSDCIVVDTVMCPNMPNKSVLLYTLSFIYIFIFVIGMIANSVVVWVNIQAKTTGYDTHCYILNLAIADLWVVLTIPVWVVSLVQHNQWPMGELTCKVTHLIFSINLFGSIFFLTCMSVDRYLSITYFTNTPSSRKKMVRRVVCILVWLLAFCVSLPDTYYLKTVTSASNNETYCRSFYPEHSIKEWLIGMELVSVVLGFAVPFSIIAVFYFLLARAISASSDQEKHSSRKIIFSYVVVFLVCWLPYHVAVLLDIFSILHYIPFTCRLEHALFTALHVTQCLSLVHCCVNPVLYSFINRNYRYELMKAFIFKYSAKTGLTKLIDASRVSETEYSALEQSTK", "test": "Agonist activity at human CXCR7 expressed in CHOK1 cells assessed as induction of beta-arrestin recruitment at 20 uM by chemiluminescence method", "type": "functional, cell-based"}, "[6]": {"target": "T4, C-C chemokine receptor type 10 (Homo sapiens)", "test": "Antagonist activity at CCR10 in human MDA-MB-231 cells assessed as inhibition of CCL27-induced proliferation up to 10 uM preincubated for 2 hrs followed by CCL27 addition measured after 48 hrs by MTT assay", "type": "functional, cell-based", "how_it_was_run": "(§2)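 MDA-MB-231 cells are seeded at 10,000/well in serum-free DMEM for 24 h, then pretreated with compound for 2 h. CCL27 is added at 1 μg/mL final for 48 h. Viability is measured by MTT and compared with solvent control, mean ± SD, n = 3.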"}, "[7]": {"target": "T4, C-C chemokine receptor type 10 (Homo sapiens)", "test": "Antagonist activity at CCR10 in human MDA-MB-231 cells assessed as inhibition of CCL27-induced proliferation preincubated for 2 hrs followed by CCL27 addition measured after 48 hrs by MTT assay", "type": "functional, cell-based", "how_it_was_run": "as §2"}, "Kallikrein-7 [8]": {"target": "T3, Kallikrein-7", "test": "Inhibition of kallikrein 7 (unknown origin) by fluorescence assay", "how_it_was_run": "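Protease panel screen: 10-dose titrations, 3-fold serial dilution from 100 μM, singlet. Protease activity is followed as the time-course rise in fluorescence from a labeled peptide substrate, and the initial linear slope (signal/min) is analysed.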"}},
  "note": "pIC50: −log10 of the molar value. Calls of active or inactive are those of the source. The calls are words filed in the database; no cut-off is given here. Square brackets hold non-standard residues; d marks the D form. Peptide text beside a SMILES is read from it. * marks the point of attachment. X1 = CC[C@H](C)[C@@H](OC(=O)/C=C/c1ccccc1)C(=O)*; dNMeF = CN[C@H](Cc1ccccc1)C(=O)O; NMeL = CN[C@@H](CC(C)C)C(=O)O",
  "data": [
    {"smiles": "CC[C@H](C)[C@@H](OC(=O)/C=C/c1ccccc1)C(=O)N1CCC[C@H]1C(=O)NCC(=O)N(C)[C@@H](CC(C)C)C(=O)N[C@@H](C)C(=O)N(C)[C@H](Cc1ccccc1)C(=O)N1CCC[C@H]1C(=O)OC", "note": "(X1-PG[NMeL]A[dNMeF]P-OMe)", "values": [
      {"measurement": "pIC50", "setting": "Caspase-14", "result": 5.00},
      {"measurement": "pIC50", "setting": "Substance-K receptor", "result": 5.75},
      {"measurement": "inhibition", "setting": "Kallikrein-7 [1]", "result": "inactive"},
      {"measurement": "inhibition", "setting": "Kallikrein-7 [2]", "result": "Active"},
      {"measurement": "Activity", "setting": "[3]", "result": 98, "unit": "%"},
      {"measurement": "pIC50", "setting": "Chymase", "result": 4.63},
      {"measurement": "Activity", "setting": "[4]", "result": 76, "unit": "%"},
      {"measurement": "Activity", "setting": "MDA-MB-231", "result": "Non-Toxic"},
      {"measurement": "Activity", "setting": "[5]", "result": 91, "unit": "%"},
      {"measurement": "inhibition", "setting": "[6]", "result": 10, "unit": "%"},
      {"measurement": "inhibition", "setting": "[7]", "result": "Dose-dependent effect"},
      {"measurement": "pIC50", "setting": "Kallikrein-7 [8]", "result": 4.72}
    ]}
  ]
}
